# Data: ChEMBL document CHEMBL1921679, “Synthesis and biological evaluation of novel pyrimidine derivatives as sub-micromolar affinity ligands of GalR2” (Bioorg Med Chem Lett, 2011)
# Key:
# Galanin receptor type 1 [1] = target: T1, Galanin receptor type 1 (Homo sapiens, UniProt P47211); assay: Displacement of [125I]galanin from GalR1 by gamma counting
# T1 sequence (P47211 whole entry): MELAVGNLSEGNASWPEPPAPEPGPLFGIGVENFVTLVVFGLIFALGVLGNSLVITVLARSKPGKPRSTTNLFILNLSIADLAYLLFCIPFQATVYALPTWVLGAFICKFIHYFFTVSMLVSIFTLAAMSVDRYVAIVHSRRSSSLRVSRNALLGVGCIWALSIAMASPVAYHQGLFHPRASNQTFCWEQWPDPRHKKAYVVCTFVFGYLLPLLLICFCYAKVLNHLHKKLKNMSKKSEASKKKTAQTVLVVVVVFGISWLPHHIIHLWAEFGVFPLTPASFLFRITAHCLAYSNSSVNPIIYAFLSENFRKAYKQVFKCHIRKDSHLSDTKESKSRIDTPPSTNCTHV
# Procedure, shortened: (§1)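 Full-curve competition over 10 nM–100 μM, with a rat galanin control on every plate. Compounds were diluted in 20% DMSO. Membranes were GalR1 2.5 μg or GalR2 5 μg, with 125I porcine galanin at 0.1 nM (GalR1) or 0.15 nM (GalR2), 1 h at room temperature. Filtration, washing and γ-counting followed. IC50 came from a nonlinear one-site competition fit, reported only when the curve bottom fell below 35% of total binding.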
# Galanin receptor type 2 [2] = target: T2, Galanin receptor type 2 (Homo sapiens, UniProt O43603); assay: Displacement of [125I]galanin from GalR2 by gamma counting; procedure, shortened: as §1
# T2 sequence (O43603 whole entry): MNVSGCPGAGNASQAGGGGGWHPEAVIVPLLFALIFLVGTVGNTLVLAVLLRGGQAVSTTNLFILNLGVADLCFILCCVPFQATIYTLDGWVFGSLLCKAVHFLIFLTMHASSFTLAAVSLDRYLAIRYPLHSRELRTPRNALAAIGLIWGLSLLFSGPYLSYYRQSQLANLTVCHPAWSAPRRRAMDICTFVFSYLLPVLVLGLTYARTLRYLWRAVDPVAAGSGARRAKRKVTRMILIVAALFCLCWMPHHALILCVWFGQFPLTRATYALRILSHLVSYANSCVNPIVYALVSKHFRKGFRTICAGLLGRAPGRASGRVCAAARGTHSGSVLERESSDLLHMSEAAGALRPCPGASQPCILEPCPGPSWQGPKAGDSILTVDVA
# [3] = target: T3, Galanin receptor type 2 (Homo sapiens) (UniProt O43603); assay: Displacement of [125I]galanin from GalR2 at 1 uM by gamma counting
# T3 sequence (whole entry): T2 sequence (O43603 whole entry)
# Procedure, shortened: (§2)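 Single-point screen at 1 and 10 μM, in duplicate, with two screens per receptor. Final 125I porcine galanin was 0.1 nM (GalR1) or 0.15 nM (GalR2). Incubation 1 h, room temperature. Filtration through PEI-treated glass fibre, cold PBS/Triton washes, γ-counting.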
# [4] = target: T3, Galanin receptor type 2 (Homo sapiens); assay: Displacement of [125I]galanin from GalR2 at 10 uM by gamma counting; procedure, shortened: as §2
# Galanin receptor type 1 [5] = target: T1, Galanin receptor type 1; assay: Displacement of [125I]galanin from GalR1 at 100 uM by gamma counting
# Galanin receptor type 2 [6] = target: T2, Galanin receptor type 2; assay: Displacement of [125I]galanin from GalR2 at 100 uM by gamma counting
SMILES,IC50 (Galanin receptor type 1 [1]) [µM],IC50 (Galanin receptor type 2 [2]) [µM],inhibition [3] [%],inhibition [4] [%],IC50 (Galanin receptor type 1 [5]),IC50 (Galanin receptor type 2 [6])
COc1ccc(Nc2cc(Nc3cccc(OC)c3)nc(NC3CCCCC3)n2)cc1,5.62,1.75,> 50,> 50,,
FC(F)(F)Oc1ccc(Nc2cc(Nc3ccccc3)nc(N3CCCCC3)n2)cc1,,,,,Not Active,Not Active
COc1ccc(Nc2cc(Nc3ccccc3)nc(N3CCCCC3)n2)cc1F,6.77,8.65,> 50,> 50,,
COc1ccc(Nc2cc(Nc3cccc(OC(F)F)c3)nc(NC3CCCCC3)n2)cc1,5.03,0.77,> 50,> 50,,
COc1ccc(Nc2cc(Nc3ccc(OC(F)F)cc3)nc(NC3CCCCC3)n2)cc1,27.5,12.5,> 50,> 50,,
COc1ccc(Nc2nc(Nc3ccc(OC)c(F)c3)cc(N3CCCC3)n2)cc1,,,,,Not Active,Not Active
COc1ccc(Nc2cc(N3CCCCC3)nc(N3CCCN(c4ncccc4C(F)(F)F)CC3)n2)cc1,3.35,1.92,> 50,> 50,,
COc1ccc(Nc2cc(N3CCN(c4ccccc4)CC3)nc(N3CCCC3)n2)cc1,12.8,3.4,> 50,> 50,,
COc1ccc(Nc2nc(Nc3ccc(OC)c(F)c3)cc(N3CCCCC3)n2)cc1,,0.43,> 50,> 50,Not Active,
COc1ccc(Nc2cc(Nc3ccc(OC(F)(F)F)cc3)nc(NC3CCCCC3)n2)cc1,5.93,1.06,> 50,> 50,,
Cc1ccc(C)c(Nc2cc(N3CCCCC3)nc(N3CCCN(c4ncccc4C(F)(F)F)CC3)n2)c1,3.9,2.08,> 50,> 50,,
COc1ccc(Nc2cc(Nc3cccc(OC)c3)nc(N3CCCC3)n2)cc1,4.6,0.93,> 50,> 50,,
COc1ccc(Nc2nc(Nc3ccc(OC)c(F)c3)cc(N3CCCN(C(=O)OC(C)(C)C)CC3)n2)cc1,2.82,9.07,> 50,> 50,,
COc1ccc(Nc2nc(NCc3cccc(C(F)(F)F)c3)cc(N3CCCCC3)n2)cc1,,1.93,> 50,> 50,Not Active,
COc1ccc(Nc2nc(Nc3ccc(OC)c(F)c3)cc(N3CCCCC3C)n2)cc1 (stereo not drawn),,,,,Not Active,Not Active
COc1ccc(Nc2nc(Nc3cc(C)ccc3C)cc(N3CCCCC3)n2)cc1,,0.44,> 50,> 50,Not Active,
COc1ccc(Nc2nc(Nc3cccc(F)c3C)cc(N3CCCCC3)n2)cc1,,0.38,> 50,> 50,Not Active,
COc1ccc(Nc2nc(Nc3ccc(F)cc3C)cc(N3CCCCC3)n2)cc1,,0.98,> 50,> 50,Not Active,
COc1ccc(Nc2nc(Nc3ccc(OC(F)F)cc3)cc(N3CCCCC3)n2)cc1,,,,,Not Active,Not Active
COc1ccc(Nc2cc(Nc3cccc(OC(F)(F)F)c3)nc(NC3CCCCC3)n2)cc1,6.82,0.55,> 50,> 50,,
COc1ccc(Nc2cc(Nc3ccccc3)nc(N3CCCCC3)n2)cc1,8.59,1.09,> 50,> 50,,
Cc1c(F)cccc1Nc1cc(N2CCCCC2)nc(N2CCCN(c3ncccc3C(F)(F)F)CC2)n1,1.3,0.56,> 50,> 50,,
COc1ccc(Nc2cc(N3CCCCC3)nc(N3CCCN(c4ncccc4C(F)(F)F)CC3)n2)cc1F,6.32,2.03,> 50,> 50,,
COc1ccc(Nc2nc(Nc3ccc(F)c(Cl)c3)cc(N3CCCCC3)n2)cc1,,4.18,> 50,> 50,Not Active,
COc1ccc(Nc2nc(Nc3ccc(OC)c(F)c3)cc(N3CCCCCC3)n2)cc1,5.48,0.77,> 50,> 50,,
COc1ccc(Nc2nc(Nc3ccc(C)cc3C)cc(N3CCCCC3)n2)cc1,,1.18,> 50,> 50,Not Active,
COc1ccc(Nc2nc(Nc3ccc(OC)c(F)c3)cc(N3CCCC(C)C3)n2)cc1 (stereo not drawn),6.78,1.34,> 50,> 50,,
COc1ccc(Nc2cc(Nc3ccc(OC)cc3)nc(N3CCCC3)n2)cc1,,8.04,> 50,> 50,Not Active,
COc1ccc(Nc2nc(NCC3CCCCC3)cc(Nc3ccc(OC)c(F)c3)n2)cc1,3.84,,> 50,> 50,,Not Active

# The remaining lines, values ahead:
IC50 (Galanin receptor type 1 [1]) [µM],IC50 (Galanin receptor type 2 [2]) [µM],inhibition [3] [%],inhibition [4] [%],IC50 (Galanin receptor type 1 [5]),IC50 (Galanin receptor type 2 [6]),SMILES
,3.69,> 50,> 50,Not Active,,c1ccc(Nc2cc(NCc3ccc4c(c3)OCO4)nc(N3CCCCC3)n2)cc1
,0.33,> 50,> 50,Not Active,,COc1ccc(Nc2nc(Nc3ccc(OC(F)(F)F)cc3)cc(N3CCCCC3)n2)cc1
6.82,24.9,> 50,> 50,,,COc1ccc(Nc2nc(Nc3ccc(OC)c(F)c3)cc(N3CCN(c4ccccc4)CC3)n2)cc1
34.9,6.62,> 50,> 50,,,FC(F)(F)Oc1cccc(Nc2cc(Nc3ccccc3)nc(N3CCCCC3)n2)c1
6.9,4.15,> 50,> 50,,,FC(F)Oc1cccc(Nc2cc(Nc3ccccc3)nc(N3CCCCC3)n2)c1
,,,,Not Active,Not Active,COc1ccc(Nc2nc(Nc3ccc(OC)c(F)c3)cc(N3CCC(C)CC3)n2)cc1
,0.54,> 50,> 50,Not Active,,COc1ccc(Nc2nc(Nc3cccc(OC(F)F)c3)cc(N3CCCCC3)n2)cc1
,2.85,> 50,> 50,Not Active,,CCN(CC)c1cc(Nc2ccc(OC)c(F)c2)nc(Nc2ccc(OC)cc2)n1
,3.38,> 50,> 50,Not Active,,FC(F)Oc1ccc(Nc2cc(Nc3ccccc3)nc(N3CCCCC3)n2)cc1
16,,,,,Not Active,COc1ccc(Nc2nc(Nc3ccc(OC)c(F)c3)cc(N3CCC(N4CCCCC4)CC3)n2)cc1
,0.38,> 50,> 50,Not Active,,COc1ccc(Nc2nc(Nc3cccc(OC(F)(F)F)c3)cc(N3CCCCC3)n2)cc1
,4.57,> 50,> 50,Not Active,,Cc1ccc(C)c(Nc2cc(Nc3ccccc3)nc(N3CCCCC3)n2)c1
,0.78,> 50,> 50,Not Active,,COc1ccc(Nc2nc(Nc3ccc(C(F)(F)F)cc3)cc(N3CCCCC3)n2)cc1
3.84,,,,,Not Active,COc1ccc(Nc2nc(Nc3ccc(OC)c(F)c3)cc(N3CCN(c4ncccn4)CC3)n2)cc1
